Where two headings read alike, the source gives them in different places.

Results on 9 molecules are retold here after PMC2864154 (Biochemical pharmacology, 2010).

Assay [1] concerns MIN6 cells. The assay can be described thus: Insulin secretion assay. The assay is classed as cell-based, mouse. Conditions: for EC50: read-out: EC50 insulin secretion, 1 h, n=3. The procedure, abridged: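 Cells were seeded at 40,000/well and cultured 48 h in DMEM at 37°C, then preincubated 1 h in KRBB with 3.3 mM glucose and 0.3% albumin. Secretion was stimulated 1 h at 37°C in KRBB with 16.7 mM glucose (or a glucose series) ± agonist, with or without P2Y1/P2Y13 antagonists (30 μM) or a P2Y6 antagonist (10 μM). Insulin was measured by ELISA against a mouse insulin standard; n=3.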

Assay [2] has as its system MIN6 cells. Nature of the assay: Inositol phosphate. In kind it is cell-based, mouse. The settings on record: read-out: EC50 accumulation of intracellular IP3; 30 min at 37°C, 20 mM lithium chloride, n=3. Summed up:
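MIN6 cells were grown to 80% confluence with myo-[3H]-inositol (2 μCi/ml) for 48 h. They were then exposed to P2Y ligand or buffer with 20 mM LiCl for 30 min at 37°C. The reaction was stopped with cold 20 mM formic acid, and supernatants were neutralized with NH4OH. Samples went through AG1-X8 anion exchange, with total IP3 eluted by 1 M ammonium formate/0.1 M formic acid and counted by scintillation; n=3.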

The test system of assay [3] is MIN6 cells. Nature of the assay: TNF-α induced apoptosis, HO342/PI nuclei staining, fluorescence microscopy. In kind it is cell-based, mouse. Conditions: TNF-α 50 ng/ml; for nuclei/cells double stained with HO342 and PI: agonist 10 μM where present. Summed up: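 MIN6 cells were grown 48 h on coverslips, then moved to DMEM with 5% FBS. Cells were pretreated 30 min with 10 μM agonist, which stayed present, then given TNF-α 50 ng/ml (16 h per methods; legend gives staining after 24 h); PBS alone was the negative control. Staining used PI 10 μg/ml plus HO342 20 μg/ml for 10 min, viewed by fluorescence microscopy at 365 nm excitation. Condensed or fragmented blue, pink or red nuclei were scored apoptotic.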

Assay [4] deals with MIN6 cells. The assay can be described thus: TNF-α induced apoptosis, PI flow cytometry. The assay is classed as cell-based, mouse. Conditions: TNF-α 50 ng/ml, 24 h; for cell death (sub-G1 peak): agonist pretreatment where present. Summed up: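 Cells were grown in 6-well plates, pretreated with agonist (10 μM, 30 min, kept present), and exposed to TNF-α 50 ng/ml. At 24 h after induction, cells were trypsinized, stained with PI (10 μg/ml) for 30 min, and analyzed by flow cytometry. Cell death was scored as the percentage of cells with sub-G1 DNA content.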

Assay [5] relates to P2Y2. Conditions: read-out: EC50 PLC activation; P2Y2, transfected astrocytoma cells; cited from earlier work.
In assay [6] the test system is P2Y4. Conditions: read-out: EC50 PLC activation; P2Y4, transfected astrocytoma cells; cited from earlier work.
The test system of assay [7] is P2Y6. Conditions: read-out: EC50 PLC activation; P2Y6, transfected astrocytoma cells; cited from earlier work.
Assay [8] deals with P2Y1 receptor (Mus musculus, UniProt P49650). Nature of the assay: Competition binding against [125I]MRS2500 in MIN6 cell membranes.
Sequence of P2Y1 receptor (P49650 whole entry): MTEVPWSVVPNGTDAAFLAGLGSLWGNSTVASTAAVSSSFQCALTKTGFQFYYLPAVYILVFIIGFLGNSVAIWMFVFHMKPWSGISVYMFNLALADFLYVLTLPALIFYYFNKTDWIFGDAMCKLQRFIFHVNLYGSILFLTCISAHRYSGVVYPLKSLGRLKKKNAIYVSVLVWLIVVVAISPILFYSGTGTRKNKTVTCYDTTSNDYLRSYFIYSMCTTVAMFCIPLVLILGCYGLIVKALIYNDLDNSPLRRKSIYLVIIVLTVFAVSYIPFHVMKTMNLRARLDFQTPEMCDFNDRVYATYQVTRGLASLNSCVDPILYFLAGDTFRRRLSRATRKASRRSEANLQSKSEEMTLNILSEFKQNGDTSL
In assay [9] the target is mouse P2Y1 receptor (Mus musculus, UniProt P49650). The assay can be described thus: Saturation binding of [125I]MRS2500 in MIN6 cell membranes. The settings on record: n=3. Summed up: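 Membranes came from MIN6 cells at 80% confluence: homogenized, cleared at 100 × g for 5 min, Polytron-homogenized in 50 mM Tris-HCl pH 7.4, and pelleted at 20,000 × g for 20 min at 4°C. They were incubated with 0.2–7.2 nM [125I]MRS2500 in 50 mM Tris, MgCl2, pH 7.4, for 60 min at 4°C. Nonspecific binding used 10 μM unlabelled ligand. Bound ligand was collected on GF/B filters; Bmax was expressed per mg protein (BCA) and KD from saturation/Scatchard analysis; n=3.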
Sequence of mouse P2Y1 receptor (P49650 whole entry): as above

Where [10] appears, read: against [125I]MRS2500, MIN6 cell membranes, mean ± s.e.m. of three experiments.

In the case of `S=C=Nc1cccc(NC(=S)NCCCCNC(=S)Nc2cccc(N=C=S)c2)c1` [MRS2578], the “effect of antagonist on insulin secretion induced by Up3U” value in assay [1] (antagonist 10 μM, Up3U 10 μM) was “significantly blocked”.
The EC50 is the concentration needed to bring the measured effect to its halfway point. Consider `O=c1ccn([C@@H]2O[C@H](COP(=O)(O)OP(=O)(O)OP(=O)(O)OC[C@@H]3O[C@@H](n4ccc(=O)[nH]c4=O)C(O)[C@@H]3O)[C@H](O)C2O)c(=O)[nH]1` (stereo partly drawn) [Up3U, P^1,P^4-di(uridine 5′-)triphosphate], for which, in assay [1] (3.3 mM glucose, data not shown), the “effect on insulin secretion at low glucose” value was “did not show any significant effect”. Further, in assay [1] (agonist 10 μM, 35 mM glucose), the “increase in insulin secretion compared with glucose alone” value is on record as 2 fold. Besides, the EC50 in [1] (16.7 mM glucose) was 30.7 ± 12.7 nM; in [2], 29 ± 7.3 nM; in [5], 1310 ± 210 nM; in assay [6], 870 ± 110 nM; in assay [7], 270 ± 70 nM. For the same molecule, in assay [3] (agonist 10 μM), the “cells homogeneously stained only with HO342” value was “more than 80%”. Further, the “cytoprotection against TNF-α induced apoptosis (microscopy)” value in assay [3] (agonist 10 μM pretreatment) is “significant cytoprotection”. In addition, in [3], the “nuclei/cells double stained with HO342 and PI” value was ~ 10%. The “reduction of cell death compared to TNF-α alone” value in [4] (agonist pretreatment) was “significant reduction in cell death”. Besides, in assay [4], the “cell death (sub-G1 peak)” value was determined as 25%.
Consider `CSc1nc(N)c2ncn(C3CC(O)C4(COP(=O)(O)OP(=O)(O)O)CC34)c2n1` (stereo not drawn) [MRS2365, (N)-methanocarba-2′-deoxy-2-methylthio-adenosine-5′-diphosphate], for which, in assay [1] (16.7 mM glucose), the EC50 amounted to 25.8 ± 5.6 nM.
One may read the Ki as the dissociation constant of the complex between target and ligand, obtained from inhibition or displacement. A low value points to higher affinity. Turning to `CNc1nc(Cl)nc2c1ncn2[C@H]1C[C@H](OP(=O)(O)O)[C@]2(COP(=O)(O)O)C[C@H]12` [MRS2279, 2-chloro-N^6-methyl-(N)-methanocarba-2′-deoxyadenosine-3′,5′-bisphosphate], the affinity in [8] (setting [10]) corresponds to a Ki of 6.86 ± 0.12 nM.
The same measure, in the same setting: the result for `CNc1nc(I)nc2c1ncn2[C@H]1C[C@H](OP(=O)(O)O)[C@]2(COP(=O)(O)O)C[C@H]12` [MRS2500, 2-iodo-N^6-methyl-(N)-methanocarba-2′-deoxyadenosine-3′,5′-bisphosphate] reads 2.92 ± 0.21 nM.
For the molecule TNF-α, the “nuclei/cells double stained with HO342 and PI” value in [3] is 30-40%. For the same molecule, the “cell death (sub-G1 peak)” value in [4] was 54%.
`Nc1ncnc2c1ncn2[C@@H]1O[C@H](COP(=O)(O)OP(=O)(O)O)[C@@H](O)[C@H]1O` [ADP]: in [8] (setting [10]), affinity was put at a Ki of 335 ± 3.9 nM. Further, the “effect on insulin release” value in [1] (agonist 10 μM, 16.7 mM glucose) is recorded as “stimulated insulin release”. For the same molecule, in assay [1] (concentration response studies, 16.7 mM glucose), the “concentration at which insulin secretion was maximal” value came to 10 µM.
`CNc1ncnc2c1ncn2[C@H]1C[C@H](OP(=O)(O)O)[C@@H](COP(=O)(O)O)O1` [MRS2179, N^6-methyl-2′-deoxyadenosine-3′,5′-bisphosphate] registered a Ki in assay [8] of 49.8 ± 0.23 nM.
Broadly, the Kd is the free concentration of one partner at which half of the binding sites on the other are occupied at equilibrium, for simple one-to-one binding. On to `CNc1nc(I)nc2c1ncn2[C@H]1C[C@H](OP(=O)(O)O)[C@]2(COP(=O)(O)O)C[C@H]12` [[^125I]MRS2500], for which the Bmax in assay [9] was 307±22 fmol receptor per mg protein. Binding in assay [9] (saturation binding, 60 min at 4° C) was characterised by a dissociation constant (Kd) of 4.74 ± 0.47 nM.
